NR2E3 ag-1 – activates human photoreceptor nuclear receptor NR2E3; inhibition of corepressor binding, % at 4.78 µM; Q9Y5X4; 320,000 tested, 0.12% active; GST-NR2E3/biotin-RetCOR TR-FRET, 1536-well;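 active = percent inhibition above the cutoff of mean plus 3 SD of all tested compounds, set per screening campaign, cut at about 20% in these data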
Target sequence (Q9Y5X4 whole entry, looked up): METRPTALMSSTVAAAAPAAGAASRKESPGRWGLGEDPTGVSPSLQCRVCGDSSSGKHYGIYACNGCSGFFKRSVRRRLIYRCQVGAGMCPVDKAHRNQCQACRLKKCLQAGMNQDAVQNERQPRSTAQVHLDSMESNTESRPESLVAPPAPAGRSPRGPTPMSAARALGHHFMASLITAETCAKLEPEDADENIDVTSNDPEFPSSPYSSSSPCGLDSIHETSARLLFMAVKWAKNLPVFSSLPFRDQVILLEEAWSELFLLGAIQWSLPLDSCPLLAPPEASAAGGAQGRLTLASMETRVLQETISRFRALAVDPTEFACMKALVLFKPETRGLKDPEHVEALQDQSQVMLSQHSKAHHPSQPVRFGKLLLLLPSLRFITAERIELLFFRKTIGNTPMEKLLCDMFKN
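Format: 1536-well format; test system: GST-NR2E3 and biotin-RetCOR proteins; read-out basis: percent inhibition of TR-FRET ratio; timing: 5 h incubation at 4 °C; detection: time-resolved FRET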
proKLK7 act – proKLK7 (human) activation, primary screen; purified proKLK7, EDANS-DABCYL substrate fluorescence; 100% is mature enzyme control, 0% vehicle; P49862; 370,000 tested, 0.9% active; activation, % at 7 µM;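 active = activation above the mean of all tested compounds plus 3 SD, computed per campaign excluding outliers beyond control limits, cut at about 13% in these data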
Target sequence (P49862 whole entry, looked up): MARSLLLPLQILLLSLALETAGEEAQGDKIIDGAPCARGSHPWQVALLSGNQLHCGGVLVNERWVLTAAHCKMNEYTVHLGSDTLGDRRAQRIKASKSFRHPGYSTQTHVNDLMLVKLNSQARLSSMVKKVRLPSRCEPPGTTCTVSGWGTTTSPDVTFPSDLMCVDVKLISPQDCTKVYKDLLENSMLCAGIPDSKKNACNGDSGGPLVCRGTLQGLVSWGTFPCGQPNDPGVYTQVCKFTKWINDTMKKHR
NR2E3 ag-2 – human photoreceptor-specific nuclear receptor agonism; inhibition of corepressor binding, % at 3.98 µM; CHO-S Gal4-NCOR/VP16-NR2E3 two-hybrid, luciferase; 360,000 tested, 0.35% active; AID 602229; Q9Y5X4;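 active = inhibition above the mean of all tested compounds plus 3 SD, cut at about 70% in these data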;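 note: higher means lower luciferase signal from less NR2E3 corepressor binding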
ADAM10 inh – ADAM10 inhibition, QFRET primary screen; recombinant ADAM10, EDANS/DABCYL FRET peptide cleavage, 3 h; inhibition, % at 7 µM; 370,000 tested, 0.62% active; AID 720582;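 active = inhibition above a per-campaign cutoff equal to the mean of compounds falling between control-based bounds plus 3 SD, cut at about 20% in these data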
JMJD2C inh – blocks human GASC-1 demethylase activity. GST-JMJD2C(1-420) H3K9me3 demethylation, DELFIA europium. 330,000 tested, 0.069% active. AID 2099. inhibition, % at 2.35 µM;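 active = more than half of a compound's replicate wells show inhibition beyond 50%, single wells judged on their own value; inconclusive = some, but no more than half, of replicates pass 50% inhibition; inactive = no replicate passes 50% inhibition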;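 note: signal counts dimethyl H3K9 product captured on neutravidin plate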
ADAM17 inh – inhibits human ADAM17. P78536. recombinant ADAM17, EDANS/DABCYL FRET peptide cleavage. inhibition, % at 6.95 µM. 370,000 tested, 0.83% active. AID 720648;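 active = inhibition above the mean of compounds lying between control limits plus 3 SD, set per campaign, cut at about 8.5% in these data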
proKLK7 act conf – proKLK7 activation, confirmation; shares compounds with proKLK7 act; purified proKLK7, EDANS-DABCYL substrate fluorescence; scaled: vehicle 0, mature enzyme 100; activation, % at 7 µM; 3,200 tested, 68% active; AID 686949;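 active = activation, as change over the incubation, above the mean of all tested compounds plus 3 SD, cut at about 13% in these data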
EDANS-DABCYL int – optically interferes with EDANS-DABCYL signal, flagging KLK7 hits; shares compounds with proKLK7 act; activation, % at 7 µM; EDANS-DABCYL substrate fluorescence interference, no enzyme, 4 h; solvent 0%, active enzyme control 100%; 3,200 tested, 80% active; AID 686952;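 active = activation above the all-compound mean plus 3 SD, ignoring values outside control-based bounds, cut at about 4.8% in these data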;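 note: value is the 4 h activation minus the activation read at time zero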
Of the large screens only hits and unclear results are named; the others gave an inactive call (follow-up assays come after a bar, where shown). Sampled rows, rich in hits. Any-hit rate of the full collection: about 2.5%.

O=C(COc1ccccc1Cl)Nc1ccc(CN2CCCCC2)cc1	none
N#Cc1cc2cc3c(cc2nc1N1CCOCC1)OCO3	proKLK7 act 18 | proKLK7 act conf 114 | EDANS-DABCYL int 123
COc1cc2sc(-c3ccc(S(C)(=O)=O)cc3)c(C(=O)NCCCCO)c2cc1OC	proKLK7 act 31.2 (no result: NR2E3 ag-1) | proKLK7 act conf 22.3 | EDANS-DABCYL int 31.8
O=C(O)c1cc(N=Cc2c(O)c3ccccc3oc2=O)ccc1O	proKLK7 act 149.6 (no result: NR2E3 ag-1) | proKLK7 act conf 398.3 | EDANS-DABCYL int 354.6
COCCN(C(=O)Cc1cccs1)C(C(=O)NCc1ccc(OC)cc1)c1ccc(OC)cc1 (stereo unspecified)	none
CCCCn1c(=NC(=O)c2ccco2)c(C(=O)OCC)cc2c(=O)n3cccc(C)c3nc21	proKLK7 act 18 | proKLK7 act conf inactive | EDANS-DABCYL int inactive
CCC(=O)Nc1nc(CC(=O)Nc2ccccc2OC)cs1	none
Cc1cc(C)c2nc(NNC(=O)c3cc(-c4cccs4)nc4ccccc34)sc2c1	proKLK7 act 13 | proKLK7 act conf inactive | EDANS-DABCYL int 12
CC1=C(C(=O)Nc2ccccn2)C(c2cn(C)nc2C)C2=C(CCCC2=O)N1 (stereo unspecified)	proKLK7 act 15 | proKLK7 act conf 19 | EDANS-DABCYL int 21
C=CCNC(=O)c1cc2c(=O)n3ccccc3nc2s1	proKLK7 act 51.9 | proKLK7 act conf 58.7 | EDANS-DABCYL int 68.8
CCOC(=O)c1c(NC(=O)CSc2nnc(-c3cccnc3)n2Cc2ccco2)sc(C)c1C	proKLK7 act 13.5 | proKLK7 act conf inactive | EDANS-DABCYL int inactive
CC(C)N=C(NC#N)SCc1ccccc1F	none
Nc1ccc(-c2nc3ccc(N)cc3s2)cc1	proKLK7 act 61.0 | proKLK7 act conf 67.5 | EDANS-DABCYL int 70.3
Cn1ccc2c(-c3ccc(C(=O)O)cc3)cc3c(c21)C1CCC3O1 (stereo unspecified)	proKLK7 act 79 (no result: NR2E3 ag-1, JMJD2C inh) | proKLK7 act conf 66 | EDANS-DABCYL int 70
Nc1nn2cc(-c3ccccc3)nc2c2ccccc12	proKLK7 act 65.9 | proKLK7 act conf 55.0 | EDANS-DABCYL int 53.4
N#Cc1ccc(CC(=O)c2ccccc2)[nH]c1=O	proKLK7 act 16 (no result: NR2E3 ag-1, JMJD2C inh) | proKLK7 act conf 100 | EDANS-DABCYL int 98
CC(=O)OC[C@]12CC[C@H]3[C@@](C)(CC[C@H]4C(C)(C)CCC[C@]34C)[C@@H]1C[C@H](C1=CC(=O)O[C@H]1OC(C)=O)O2	none (no result: NR2E3 ag-1, proKLK7 act, NR2E3 ag-2, ADAM10 inh, ADAM17 inh)
COC(=O)c1ccc2c(C)c(C(C)(C)O)[nH]c2c1	proKLK7 act 28 | proKLK7 act conf 67 | EDANS-DABCYL int 63
Cc1cc(=O)oc2cc3c(cc12)OCO3	proKLK7 act 36 | proKLK7 act conf 67 | EDANS-DABCYL int 74
CN1CCN(S(=O)(=O)c2cccc(C(=O)Nc3sc4c(c3-c3nc5ccccc5[nH]3)CCCC4)c2)CC1	proKLK7 act 49.9 | proKLK7 act conf inactive | EDANS-DABCYL int 12.1
CCOC(=O)CNC(=O)N1C[C@H]2CON(C)[C@H]2C[C@H]1c1ccccc1Br	none (no result: NR2E3 ag-1, JMJD2C inh)
CCC(C)Nc1nc2c(c(=O)n(C)c(=O)n2C)n1Cc1ccc(Cl)cc1 (stereo unspecified)	none
Nc1cccc(-c2nc3ccc(N)cc3s2)c1	proKLK7 act 82.4 | proKLK7 act conf 57.1 | EDANS-DABCYL int 75.1
Cc1cccc(NC(=O)C2CCN(c3ncccn3)CC2)c1C	none (no result: NR2E3 ag-1, NR2E3 ag-2, JMJD2C inh)
CCOC(=O)N1CCC(N2C(=O)c3ccccc3C2Nc2ccc3c(C)cc(=O)oc3c2)CC1 (stereo unspecified)	proKLK7 act 36 | proKLK7 act conf inactive | EDANS-DABCYL int inactive
CC(C)(C)S(=O)N1Cc2cc(C(=O)N3CCc4ccccc4C3)nc(-c3cccc(-c4cccnc4)c3)c2[C@@H]1CCO (stereo partly specified)	none (no result: NR2E3 ag-1, JMJD2C inh)
Nc1cc2sc(-c3ccc(C(=O)O)cc3)nc2cc1Cl	proKLK7 act 50.9 | proKLK7 act conf 68.0 | EDANS-DABCYL int 74.8
Cc1cc(NC(=O)C(C)SCC(=O)O)no1 (stereo unspecified)	none
CCc1nnn2c1Cn1c3ccccc3c(=O)n1[C@@H](C(C)C)C2	none (no result: NR2E3 ag-1, NR2E3 ag-2, JMJD2C inh)
Cc1ccc(C(O)c2ncc(-c3cccc4ccccc34)[nH]2)c(C)c1 (stereo unspecified)	none (no result: NR2E3 ag-1, JMJD2C inh)
COc1cc2sc(-c3ccc(S(C)(=O)=O)cc3)c(C(=O)NCc3ccc(C)o3)c2cc1OC	proKLK7 act 13.7 (no result: NR2E3 ag-1) | proKLK7 act conf 23.3 | EDANS-DABCYL int 31.2
COCCCn1c(=NC(=O)c2ccncc2)c(C#N)cc2c(=O)n3cccc(C)c3nc21	proKLK7 act 15 | proKLK7 act conf 30 | EDANS-DABCYL int 47
CCCOC(=O)C(=O)NNc1ccccc1	none
Cc1ccc(-c2n[nH]c(=S)n2-c2ccccc2)cc1	none
O=C1CCCC2=C1C(c1ccc(OS(=O)(=O)c3ccc(Cl)cc3)cc1)C1=C(CCCC1=O)O2	JMJD2C inh 57
COc1ccc(C(C)=O)cc1CC1(C)C(=O)Nc2ccc(OC(F)(F)F)cc21 (stereo unspecified)	none (no result: NR2E3 ag-1, JMJD2C inh)
CCOC(=O)C1(C)CCCN(C(=O)c2ccc(OC)cc2OC)C1 (stereo unspecified)	none (no result: NR2E3 ag-1, JMJD2C inh)
CN(Cc1ccccc1F)Cc1cc(=O)oc2cc(O)c(Cl)cc12	proKLK7 act 60 | proKLK7 act conf 68 | EDANS-DABCYL int 61
CC1(C(=O)NCCC#N)CCN1C(=O)C1(c2ccccc2)CCCC1 (stereo unspecified)	none (no result: NR2E3 ag-1, JMJD2C inh)
CCCC(=O)NC1CCCc2c1cnn2-c1ccc(C)c(C)c1 (stereo unspecified)	none
Cc1ccc2nc(-c3ccc(NC(=O)CSc4nnc(Cc5cccs5)n4C)cc3)sc2c1	proKLK7 act 149.4 (no result: NR2E3 ag-1, NR2E3 ag-2, JMJD2C inh) | proKLK7 act conf 157.3 | EDANS-DABCYL int 86.4
CC(=O)Nc1ccc(S(=O)(=O)C(C#N)c2nc3ccccc3nc2NCCO)cc1 (stereo unspecified)	proKLK7 act 64 | proKLK7 act conf 66 | EDANS-DABCYL int 73
Cc1ccc(C(=O)NCc2ccco2)cc1S(=O)(=O)N1CCCCC1	none
C/C(=N/NC(=O)CN1CCN(Cc2ccccc2Cl)CC1)c1cccs1	none
O=S1(=O)c2ccc(N3CCN(Cc4ccccc4F)CC3)cc2Oc2ccccc2CN1Cc1cn(Cc2cccc(F)c2)nn1	none (no result: NR2E3 ag-1, NR2E3 ag-2, JMJD2C inh)
CCN(CC)Cc1c(O)ccc2cc(-c3nc4ccccc4n3C)c(=O)oc12	proKLK7 act 52 | proKLK7 act conf 73 | EDANS-DABCYL int 76
O=C(CN1C(=O)NC2(CCCC2)C1=O)Oc1ccc2ccc(=O)oc2c1	proKLK7 act 67 (no result: JMJD2C inh) | proKLK7 act conf 63 | EDANS-DABCYL int 72
Cc1c(C(=O)NCc2ccc3c(c2)OCCO3)sc(=O)n1Cc1ccc2c(c1)OCO2	none (no result: NR2E3 ag-1, JMJD2C inh)

Screening results deposited in PubChem by several laboratories.
